In ChEMBL document CHEMBL4765427, “A low toxic CRM1 degrader: Synthesis and anti-proliferation on MGC803 and HGC27” (Eur J Med Chem, 2020) one finds Activity and IC50 data, which are given here for three compounds.

Calls of active or inactive are those of the source. The rule behind the calls is not given here.

Assay [1] deals with Cellular tumor antigen p53 (Homo sapiens) (UniProt P04637). Nature of the assay: Induction of p53 cytoplasmic translocation in human MGC-803 cells assessed as increase in p53 bound BCL2 expression at 10 uM measured after 6 hrs in presence of proteasome inhibitor MG132 by DAPI staining based immunofluorescence assay. Particulars: filed as modulator.
Assay [2] deals with Exportin-1 (Homo sapiens) (UniProt O14980). Nature of the assay: Induction of CRM1 degradation in human HGC-27 cells assessed as reduction in CRM1 expression at 5 uM measured after 24 hrs in presence of proteasome inhibitor MG132 by Western blot analysis. Format: cell-based. An outline of the steps: (§1)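 MGC803 and HGC27 cells were exposed to 5 μM compound for 24 h with or without 0.05 μM MG132. CRM1 protein was measured by Western blot on RIPA lysates, with BCA normalization, SDS-PAGE/PVDF transfer and ECL detection.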

Assay [3] addresses Cellular tumor antigen p53 (Homo sapiens) (UniProt P04637). In words: Induction of p53 cytoplasmic translocation in human MGC-803 cells assessed as increase in p53 bound BCL-XL expression at 10 uM measured after 6 hrs in presence of proteasome inhibitor MG132 by DAPI staining based immunofluorescence assay. Particulars: filed as modulator.
For assay [4] the target is unchanged. In words: Induction of p53 cytoplasmic translocation in human MGC-803 cells at 5 uM measured after 24 hrs in presence of proteasome inhibitor MG132 by immunoprecipitation method. Format: cell-based. Particulars: filed as modulator, dose 10.0 µM, in the assay text read “at 10 uM” for “at 5 uM”. An outline of the steps: (§2)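 Cells pretreated with 0.05 μM MG132 for 1 h, then exposed to compound for 24 h. Proteins co-precipitated with anti-p53 antibody and detected by immunoblot.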

For assay [5], the target named is Exportin-1 (Homo sapiens) (UniProt O14980). In words: Induction of CRM1 degradation in human MGC-803 cells assessed as increase in Ranbp1 accumulation in nucleus at 10 uM measured after 6 hrs by DAPI staining based immunofluorescence assay. Format: cell-based. An outline of the steps: (§3)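 MGC803 cells were exposed to 10 μM compound for 0 or 6 h. They were fixed in 4% paraformaldehyde for 30 min, permeabilized with 0.1% Triton X-100 for 10 min and blocked with 10% goat serum for 30 min. Staining used anti-Ranbp1 or anti-p53 (green) with DAPI nuclei, and nuclear localization was imaged by confocal microscopy.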

Assay [6] has the same target. Nature of the assay: Induction of CRM1 degradation in human MGC-803 cells assessed as increase in p53 accumulation in nucleus at 10 uM measured after 6 hrs by DAPI staining based immunofluorescence assay. Format: cell-based. In outline: as §3
For assay [7] the target is unchanged. Nature of the assay: Induction of CRM1 degradation in human MGC-803 cells assessed as reduction in CRM1 expression at 5 uM measured after 24 hrs in presence of proteasome inhibitor bortezomib by Western blot analysis. The assay is classed as cell-based. A general note: In western blotting, separated proteins are transferred to a membrane and probed.
The target in assay [8] is Cellular tumor antigen p53 (Homo sapiens) (UniProt P04637). In words: Induction of p53 cytoplasmic translocation in human MGC-803 cells assessed as increase in p53 bound BCL2 expression at 5 uM measured after 24 hrs in presence of proteasome inhibitor MG132 by immunoprecipitation method. The assay is classed as cell-based. The note with it: filed as modulator, dose 10.0 µM, in the assay text read “at 10 uM” for “at 5 uM”. In outline: as §2

Assay [9] has as its target Exportin-1 (Homo sapiens) (UniProt O14980). Nature of the assay: Induction of CRM1 degradation in human HGC-27 cells assessed as reduction in CRM1 expression at 5 uM measured after 24 hrs in presence of proteasome inhibitor bortezomib by Western blot analysis. The assay is classed as cell-based.
Assay [10] concerns the target Cellular tumor antigen p53 (Homo sapiens) (UniProt P04637). Nature of the assay: Induction of p53 cytoplasmic translocation in human MGC-803 cells at 5 uM measured after 6 hrs in presence of proteasome inhibitor MG132 by DAPI staining based immunofluorescence assay. The assay is classed as cell-based. The note with it: filed as modulator, dose 10.0 µM, in the assay text read “at 10 uM” for “at 5 uM”. In outline:
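Cells pretreated ±0.05 μM MG132 for 1 h, then compound for 6 h. Fixed in 4% paraformaldehyde for 30 min, permeabilized with 0.1% Triton X-100 for 10 min, blocked with 10% normal goat serum for 30 min. Stained with p53 antibody (green) and DAPI nuclei, imaged by confocal microscopy.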

In assay [11] the target is Exportin-1 (Homo sapiens) (UniProt O14980). In words: Induction of CRM1 degradation in human MGC-803 cells assessed as reduction in CRM1 expression at 5 uM measured after 24 hrs in presence of proteasome inhibitor MG132 by Western blot analysis. The assay is classed as cell-based. In outline: as §1
The target is the same in assay [12]. In words: Induction of CRM1 degradation in human HGC-27 cells assessed as reduction in CRM1 expression at 5 uM measured after 24 hrs by Western blot analysis. Format: cell-based. An outline of the steps: as §1
Assay [13] has the same target. Nature of the assay: Induction of CRM1 degradation in human MGC-803 cells assessed as reduction in CRM1 expression measured after 24 hrs by Western blot analysis. The assay is classed as cell-based.
Assay [14] has the same target. Nature of the assay: Induction of CRM1 degradation in human MGC-803 cells assessed as reduction in CRM1 expression at 5 uM measured after 24 hrs by Western blot analysis. The assay is classed as cell-based. An outline of the steps:
as §1

Assay [15] concerns the target Cellular tumor antigen p53 (Homo sapiens) (UniProt P04637). Nature of the assay: Induction of p53 cytoplasmic translocation in human MGC-803 cells assessed as increase in p53 bound BCL-XL expression at 5 uM measured after 24 hrs in presence of proteasome inhibitor MG132 by immunoprecipitation method. Format: cell-based. Particulars: filed as modulator, dose 10.0 µM, in the assay text read “at 10 uM” for “at 5 uM”. In outline:
as §2

For assay [16], the target named is Exportin-1 (Homo sapiens) (UniProt O14980). Nature of the assay: Induction of CRM1 degradation in human HGC-27 cells assessed as reduction in CRM1 expression measured after 24 hrs by Western blot analysis. The assay is classed as cell-based. Particulars: dose 1.25-10 µM.
The test system of assay [17] is MGC-803. Nature of the assay: Antiproliferative activity against human MGC-803 cells by MTT assay. The assay is classed as functional, cell-based. In outline: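 They were seeded at 5×10⁴/well and cultured overnight, then exposed to compound for 24 h. MTT (5 mg/mL solution) was added for 4 h at 37 °C, formazan was dissolved in DMSO, and absorbance was read at 490 nm. Each experiment was run three times.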

Sequence of Cellular tumor antigen p53 (Homo sapiens) (P04637 whole entry, looked up): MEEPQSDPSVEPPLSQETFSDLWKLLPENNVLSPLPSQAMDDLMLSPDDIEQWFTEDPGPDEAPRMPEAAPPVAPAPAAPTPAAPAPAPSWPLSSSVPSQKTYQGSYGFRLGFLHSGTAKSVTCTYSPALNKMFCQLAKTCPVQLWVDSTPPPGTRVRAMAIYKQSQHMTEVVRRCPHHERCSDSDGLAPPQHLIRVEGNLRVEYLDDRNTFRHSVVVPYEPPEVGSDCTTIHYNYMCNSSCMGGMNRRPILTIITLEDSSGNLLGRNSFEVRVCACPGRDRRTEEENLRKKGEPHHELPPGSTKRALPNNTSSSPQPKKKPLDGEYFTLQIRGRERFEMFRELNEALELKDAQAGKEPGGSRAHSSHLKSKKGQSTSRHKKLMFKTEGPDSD
Sequence of Exportin-1 (Homo sapiens) (O14980 whole entry): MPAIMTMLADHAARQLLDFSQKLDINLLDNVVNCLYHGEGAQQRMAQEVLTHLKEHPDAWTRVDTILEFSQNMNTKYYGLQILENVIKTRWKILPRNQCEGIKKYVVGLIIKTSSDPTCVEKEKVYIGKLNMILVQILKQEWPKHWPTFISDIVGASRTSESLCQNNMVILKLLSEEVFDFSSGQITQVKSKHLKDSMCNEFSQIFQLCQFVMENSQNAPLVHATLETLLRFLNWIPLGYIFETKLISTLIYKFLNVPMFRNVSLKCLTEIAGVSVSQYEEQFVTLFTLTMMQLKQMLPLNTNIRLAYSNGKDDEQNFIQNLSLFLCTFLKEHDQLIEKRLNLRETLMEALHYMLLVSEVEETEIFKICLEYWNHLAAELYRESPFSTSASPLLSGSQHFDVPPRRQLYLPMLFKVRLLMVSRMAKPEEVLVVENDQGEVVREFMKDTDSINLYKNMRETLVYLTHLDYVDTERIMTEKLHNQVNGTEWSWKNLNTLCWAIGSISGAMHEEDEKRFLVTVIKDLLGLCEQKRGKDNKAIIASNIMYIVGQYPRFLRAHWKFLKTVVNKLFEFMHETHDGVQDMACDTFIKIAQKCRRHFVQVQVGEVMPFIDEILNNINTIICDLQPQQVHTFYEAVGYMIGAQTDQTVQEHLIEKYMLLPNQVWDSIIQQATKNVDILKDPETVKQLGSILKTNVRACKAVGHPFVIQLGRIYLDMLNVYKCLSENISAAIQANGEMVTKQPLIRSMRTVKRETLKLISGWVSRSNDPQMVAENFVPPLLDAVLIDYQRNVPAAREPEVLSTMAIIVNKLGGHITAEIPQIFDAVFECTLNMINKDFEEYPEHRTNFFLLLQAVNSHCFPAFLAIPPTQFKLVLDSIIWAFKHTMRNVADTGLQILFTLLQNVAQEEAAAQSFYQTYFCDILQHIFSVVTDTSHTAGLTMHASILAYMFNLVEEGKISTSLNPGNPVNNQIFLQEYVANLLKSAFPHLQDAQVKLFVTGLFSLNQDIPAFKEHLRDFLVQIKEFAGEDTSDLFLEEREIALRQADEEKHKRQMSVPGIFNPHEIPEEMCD

As to `Cc1ccc(C(C)C)c(OC[C@H]2CC=CC(=O)O2)c1`, the result in [1], in assay [3], in assay [4], in [5], in assay [6] and in [8] was Active. The result in assay [10], in assay [12], in [14] and in [15] was Active. Besides, the result in assay [2], in assay [7], in assay [9] and in assay [11] was inactive. Further, the Activity result in [13] and in assay [16] was “Dose-dependent effect” each time.

In turn, `O=c1[nH]cc(F)c(=O)[nH]1` [FLUOROURACIL] had a half-inhibitory concentration (IC50) in assay [17] of 24.8 µM. This counts as double-digit micromolar.

In the case of `O=C1C=CC[C@H](COc2ccc3c(c2)OCO3)O1`, 12 µM corresponded to half-maximal inhibition in assay [17] (IC50).

For orientation: IC50 means the point on the concentration scale where inhibition reaches its midpoint. Higher therefore signals weaker potency.
